Screens as filed in PubChem.
RORA act: activates the human nuclear receptor RORA | P35398 | CHO-K1 Gal4-RORA LBD luciferase reporter, luminescence; percent increase over mock-subtracted basal signal | activation, % at 10 µM | 1.5% of 65,000 active;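 active means activation above the mean of all tested compounds plus 3 SD, cut at about 49% in these data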
Calb biofilm kill: kills Candida albicans biofilms | C. albicans biofilm + clotrimazole, Alamar Blue | inhibition, % at 6 µM | 0.14% of 85,000 active;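 active means inhibition above 20%; inactive means inhibition below 20%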;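 further: preformed 24 hr biofilms exposed to compound for 48 hr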
SF1 activator: activates the human nuclear receptor SF-1 | Q13285 | CHO-K1 Gal4-SF-1 LBD luciferase reporter; % increase over DMSO SF-1-specific signal | activation, % at 10 µM | 1.9% of 65,000 active;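 active means activation above the mean activation of all tested compounds plus 3 SD, cut at about 50% in these data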
Target sequence (Q13285 whole entry, looked up, the tested form may be a part): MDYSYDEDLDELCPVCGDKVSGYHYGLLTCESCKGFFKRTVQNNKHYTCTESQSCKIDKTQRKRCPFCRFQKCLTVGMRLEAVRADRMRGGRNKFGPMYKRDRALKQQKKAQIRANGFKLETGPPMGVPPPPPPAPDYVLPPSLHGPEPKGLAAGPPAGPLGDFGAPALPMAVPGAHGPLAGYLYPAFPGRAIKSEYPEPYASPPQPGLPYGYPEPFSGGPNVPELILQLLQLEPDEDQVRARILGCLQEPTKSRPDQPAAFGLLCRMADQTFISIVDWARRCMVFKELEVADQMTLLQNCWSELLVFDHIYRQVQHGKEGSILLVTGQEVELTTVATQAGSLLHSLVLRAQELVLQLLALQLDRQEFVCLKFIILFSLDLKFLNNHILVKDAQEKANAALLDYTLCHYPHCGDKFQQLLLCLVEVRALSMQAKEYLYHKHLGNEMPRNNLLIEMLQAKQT
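Assay system: CHO-K1 cells co-transfected with Gal4 DBD–human SF-1 LBD, 5xGal4 luciferase reporter / Input: 4,000 cells per well / Incubation: 20 h compound exposure at 37 °C after 1 h cell settling / Detection: SteadyLite luciferase luminescence / Control set: DMSO negative control and −SF1 background wells / Replication: one test per compound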
JNK3 inh: blocks human JNK3 kinase activity; 0.61% of 60,000 active; inhibition, % at 8 µM; purified JNK3 kinase activity, HTS; P53779; AID 746; in the data active means inhibition above about 17%
A number is an active result; n = inactive; x = not tested or not shown. Compounds with a hit are over-represented: about 2.3% of the library has one in this group of screens.

SMILES | RORA act | Calb biofilm kill | SF1 activator | JNK3 inh
O=C(COC(=O)CC12CC3CC(CC(Br)(C3)C1)C2)NC(=O)NCc1ccco1 | x | n | x | x
CC(=O)COc1ccc2c3c(c(=O)oc2c1C)CCCCC3 | n | n | 54 | n
Cc1ccccc1-c1noc(-c2ccc(O)cc2)n1 | 101 | n | n | n
CC1CC(C)CN(c2ncnc3c2cnn3-c2ccc(Cl)cc2)C1 (stereo not given) | 54 | n | 71 | n
O=C(CSc1ccc2nnc(-c3ccncc3)n2n1)N1CCc2ccccc21 | n | n | n | n
Cc1ccc(-c2noc(C3CCCN(C(=O)c4ccccc4)C3)n2)o1 (stereo not given) | 50 | n | n | n
Cc1ccc(C(=O)NCc2ccco2)cc1Br | x | n | x | x
C#CCn1c(=NC(=O)CSCC(=O)N2CCOCC2)sc2ccccc21 | n | x | n | x
CCCn1nnc(NC(=O)c2cccc(OCC)c2)n1 | 52 | n | 66 | n
Cc1ccc(-n2ncc3c(N4CCCC4)ncnc32)c(C)c1 | n | n | 66 | n
CCN(CC)S(=O)(=O)c1cccc(C(=O)Nc2ccc(Cl)cn2)c1 | n | n | n | n
O=C(NC1CC2CCC1C2)C1COc2ccccc2O1 (stereo not given) | n | n | n | n
O=c1oc2ccccc2cc1NCc1ccccc1O | n | 22 | n | n
COC(=O)c1sc2nc(-c3ccco3)ccc2c1N | n | n | 66 | n
CCCNC(=O)c1cc(-c2ccc(Br)cc2)on1 | n | n | 58 | n
O=C(Nc1ccc2oc(-c3ccccc3Cl)nc2c1)c1cncc(Br)c1 | n | n | n | n
CC(=O)Nc1ccc2oc(-c3cc(F)c(F)cc3Cl)nc2c1 | 52.3 | n | 52.9 | n
COCCNC(=O)c1cc(-c2cccs2)on1 | 144.7 | x | n | n
O=C1CCn2nc(-c3ccc(Cl)cc3)cc2N1 | 61 | n | n | n
COc1ccc(C2SCC(=O)N2c2c(C)n(C)n(-c3ccccc3)c2=O)cc1OC (stereo not given) | x | n | x | x
O=C(Nc1cnc2ccccc2c1)c1ccncc1 | 73.7 | n | n | n
CCSc1nnc(NC(=O)c2ccc(C)o2)s1 | n | n | n | n
CCc1nnc(NC(=O)c2ccc(COc3ccccc3)o2)s1 | n | n | n | n
O=C1COc2ccc(C(=O)CSc3nnc(Cc4cccs4)n3-c3ccc(Cl)cc3)cc2N1 | x | n | x | x
COc1cc(C2NC(=O)NC(C)=C2C(=O)OC2CCCCC2)cc(Br)c1O (stereo not given) | n | n | n | n
SMILES | RORA act | Calb biofilm kill | SF1 activator | JNK3 inh
c1ccc(CCn2nnnc2CN2CCCc3ccccc32)cc1 | 51 | n | n | n
CCCN(CCC)S(=O)(=O)c1ccc(C(=O)N2CCCc3ccccc32)cc1 | x | n | x | x
CC1C/C(=N\NC(=S)NC(C)C)CC(C)(C)C1 (stereo not given) | x | n | x | x
CCN(CC)C(=O)Nc1cnc2ccccc2c1 | n | n | n | n
c1ccc(OCCOc2ncnc3ccccc23)cc1 | n | n | 50.2 | n
O=C(CSc1ncn[nH]1)Nc1ccc(S(=O)(=O)N2CCCC2)cc1 | x | n | x | x
CCCCn1nnnc1SCC(=O)NCc1ccco1 | x | n | x | x
O=C(CCCC(=O)N1CCc2ccccc21)N1CCc2ccccc21 | n | n | n | n
O=c1c2ccccc2nc2n1CCCCN2 | n | n | n | 21.0
COc1ccccc1-c1ccc(Nc2cccc(C(F)(F)F)c2)nn1 | x | n | x | x
COc1nc(C)ccc1-c1noc(-c2ccco2)n1 | 67 | n | n | n
C=CCn1cnc2c(c1=O)c1nc3ccccc3nc1n2-c1ccc(Cl)cc1 | n | n | n | n
O=C(Nc1ccc(-c2nc3ncccc3o2)cc1)c1ccco1 | n | n | 63 | n
O=C(Nc1ccc2ccccc2c1)c1cnccn1 | 57 | x | n | n
O=C1OC(c2ccccc2)=N/C1=C\N1CCCCC1 | x | n | x | x
CCN(CC)S(=O)(=O)c1cccc(-c2cn3cc(C)ccc3n2)c1 | x | n | x | x
CC(=O)N=C(N)Sc1nc2ccccc2[nH]1 | n | n | 98 | n
Cc1nc(SCC(=O)N2c3ccccc3Sc3ccccc32)n[nH]1 | x | n | x | x
CCCOc1ccc(S(=O)(=O)n2cc(Br)c(=O)[nH]c2=O)cc1 | 50 | n | n | n
CC(C)C(C)(C#N)NC(=O)CSc1nnc(-c2ccccc2)o1 (stereo not given) | x | n | x | x
CN(CC(=O)N1CCc2ccccc21)S(=O)(=O)c1cccs1 | 52 | n | 55 | x
CC(=O)Nc1cccc(-c2nnc(-c3ccccc3)o2)c1 | n | n | 51 | x
O=C1COc2ccc(OCc3ccc(F)cc3)cc21 | 78.3 | n | n | n
Cn1ncc2c1ncn1nc(CCc3ccccc3)nc21 | n | n | 50 | n
Cc1cccc(-n2ccnc2SCC(=O)Nc2nccs2)c1 | n | n | 60 | n
SMILES | RORA act | Calb biofilm kill | SF1 activator | JNK3 inh
Cn1cccc1CNC(=O)Nc1ccc(Cl)cc1 | n | n | 54 | n
CSc1ccc(CNc2ccccn2)cc1 | 61 | n | n | n
O=C(Nc1nnc(Cc2ccccc2)s1)c1cccs1 | n | x | 81 | n
CCOc1ccc(-c2noc(-c3ccncc3)n2)cc1OCC | n | n | n | n
O=C(CSc1nnc(-c2cccnc2)o1)Nc1ccccn1 | n | n | 76 | n
CCN1CCN(c2ncnc3c2cnn3-c2ccc(Cl)cc2)CC1 | n | x | n | n
CCCn1c(=O)n(C)c(=O)c2c(SCC(=O)NCc3ccco3)nc(C3CC3)nc21 | x | n | x | x
O=C(NCc1ccc(Cl)cc1)c1cnn2ccccc12 | x | n | x | x
O=C(CSc1ccc(Cl)cc1)NCC1CCCO1 (stereo not given) | x | 65 | x | x
O=C(CSc1ncnc2c1oc1ccccc12)c1cccs1 | n | n | 71 | n
O=C(c1ccc(C#CC2(O)CCCCC2)cc1)N1CCN(C(c2ccccc2)c2ccccc2)CC1 | x | n | x | x
CCc1nnc(NC(=O)c2ccc(COc3ccc(C)cc3)o2)s1 | n | n | 52 | n
COC(=O)CCC(=O)Nc1nnc(C(F)(F)F)s1 | x | n | x | x
COc1ccc(C(CC(=O)O)NC(=O)COc2ccc(C)cc2)cc1OC (stereo not given) | x | n | x | x
CCCCC(CCC(=O)Nc1ccccc1C(=O)OCC)C(=O)O (stereo not given) | n | n | n | n
Cc1cc(N2CCN(C)CC2)nc2ccc(NC(=O)c3cccnc3Cl)cc12 | x | 61 | x | x
Cc1cnc(NC(=O)COc2ccccc2)s1 | 54 | n | 82 | n
COc1ccc(-n2ncc3c(NCC4CCCO4)ncnc32)cc1 (stereo not given) | x | n | x | x
COc1ccc(CNC(=O)c2cc(-c3cccs3)on2)cc1 | n | n | n | n
O=C(Nc1nc2c(s1)CCCC2)Oc1ccccc1 | n | n | n | n
Cc1ccccc1NC(=O)Cn1cnc2c(oc3ccccc32)c1=O | n | n | n | x
COc1ccc(S(=O)(=O)NCc2cn3c(C)csc3n2)cc1F | n | 21 | n | n
COc1cc2c(cc1NC(=O)c1ccc3c(c1)OCO3)oc1ccccc12 | n | n | 54 | n
Cc1occc1C(=O)Nc1ccccc1NC(=O)c1ccoc1C | n | n | n | n
CCCOc1ccc(C(C)=O)cc1CSc1nc(O)cc(=O)[nH]1 | x | n | x | x
NC(=O)C1CCN(C(=O)Cn2cccc2C(=O)c2ccccc2)CC1 | x | n | x | x
COc1ccc2nc(-c3ccccc3)[nH]c2c1 | n | n | n | n
O=C(Nc1ccc2c(c1)oc1ccccc12)c1ccc2c(c1)OCO2 | n | n | n | n
